From ChEMBL document CHEMBL1165965, “Synthesis and structure-activity relationships of 1,2,3,4-tetrahydropyrido[2,3-b]pyrazines as potent and selective inhibitors of the anaplastic lymphoma kinase” (Bioorg Med Chem, 2010) come the findings set out here.

Structures are written as SMILES. Some results are limits rather than exact numbers.

The target in assay [1] is T1, Muscle, skeletal receptor tyrosine-protein kinase (Homo sapiens) (UniProt O15146).
T1 sequence (whole entry): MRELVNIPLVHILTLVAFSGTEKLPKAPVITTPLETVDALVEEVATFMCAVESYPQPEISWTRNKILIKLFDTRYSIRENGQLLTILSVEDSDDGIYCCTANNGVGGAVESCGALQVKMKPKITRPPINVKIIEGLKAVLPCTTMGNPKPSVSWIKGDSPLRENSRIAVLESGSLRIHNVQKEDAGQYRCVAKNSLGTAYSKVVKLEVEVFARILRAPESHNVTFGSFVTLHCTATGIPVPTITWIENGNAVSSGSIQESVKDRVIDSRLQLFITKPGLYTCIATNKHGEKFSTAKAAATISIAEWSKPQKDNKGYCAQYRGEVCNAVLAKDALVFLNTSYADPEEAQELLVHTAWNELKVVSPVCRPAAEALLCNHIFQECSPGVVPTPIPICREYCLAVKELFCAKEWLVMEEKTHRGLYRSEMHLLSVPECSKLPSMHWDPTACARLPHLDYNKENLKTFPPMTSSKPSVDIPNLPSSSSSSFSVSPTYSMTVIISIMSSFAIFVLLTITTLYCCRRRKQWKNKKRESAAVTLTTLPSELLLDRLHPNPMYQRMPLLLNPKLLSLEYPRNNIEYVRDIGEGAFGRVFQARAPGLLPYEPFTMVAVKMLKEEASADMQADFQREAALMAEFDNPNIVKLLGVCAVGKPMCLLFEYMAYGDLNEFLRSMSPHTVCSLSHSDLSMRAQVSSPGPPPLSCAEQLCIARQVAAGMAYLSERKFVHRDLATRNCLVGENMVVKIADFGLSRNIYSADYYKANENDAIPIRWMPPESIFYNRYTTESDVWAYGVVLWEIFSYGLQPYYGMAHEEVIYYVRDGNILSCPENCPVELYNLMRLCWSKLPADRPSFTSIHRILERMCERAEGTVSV
Kind of assay: Inhibition of MUSK at 1 uM.

Assay [2] addresses Tyrosine-protein kinase receptor Tie-1 (Homo sapiens) (UniProt P35590). Nature of the assay: Inhibition of TIE1 at 1 uM.
Assay [3] relates to Tyrosine-protein kinase ABL1 (Homo sapiens), P00519 [E255K]. Kind of assay: Inhibition of ABL1 E255K mutant at 1 uM. The method in brief:
(§1)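 Ambit KINOMEscan screen at a single concentration across a 250–400 kinase panel, recorded as percent inhibition. Selectivity was expressed as S(90), the fraction of kinases inhibited >90%.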

The target of assay [4] is T2, Ephrin type-B receptor 4 (Homo sapiens) (UniProt P54760).
T2 sequence (whole entry): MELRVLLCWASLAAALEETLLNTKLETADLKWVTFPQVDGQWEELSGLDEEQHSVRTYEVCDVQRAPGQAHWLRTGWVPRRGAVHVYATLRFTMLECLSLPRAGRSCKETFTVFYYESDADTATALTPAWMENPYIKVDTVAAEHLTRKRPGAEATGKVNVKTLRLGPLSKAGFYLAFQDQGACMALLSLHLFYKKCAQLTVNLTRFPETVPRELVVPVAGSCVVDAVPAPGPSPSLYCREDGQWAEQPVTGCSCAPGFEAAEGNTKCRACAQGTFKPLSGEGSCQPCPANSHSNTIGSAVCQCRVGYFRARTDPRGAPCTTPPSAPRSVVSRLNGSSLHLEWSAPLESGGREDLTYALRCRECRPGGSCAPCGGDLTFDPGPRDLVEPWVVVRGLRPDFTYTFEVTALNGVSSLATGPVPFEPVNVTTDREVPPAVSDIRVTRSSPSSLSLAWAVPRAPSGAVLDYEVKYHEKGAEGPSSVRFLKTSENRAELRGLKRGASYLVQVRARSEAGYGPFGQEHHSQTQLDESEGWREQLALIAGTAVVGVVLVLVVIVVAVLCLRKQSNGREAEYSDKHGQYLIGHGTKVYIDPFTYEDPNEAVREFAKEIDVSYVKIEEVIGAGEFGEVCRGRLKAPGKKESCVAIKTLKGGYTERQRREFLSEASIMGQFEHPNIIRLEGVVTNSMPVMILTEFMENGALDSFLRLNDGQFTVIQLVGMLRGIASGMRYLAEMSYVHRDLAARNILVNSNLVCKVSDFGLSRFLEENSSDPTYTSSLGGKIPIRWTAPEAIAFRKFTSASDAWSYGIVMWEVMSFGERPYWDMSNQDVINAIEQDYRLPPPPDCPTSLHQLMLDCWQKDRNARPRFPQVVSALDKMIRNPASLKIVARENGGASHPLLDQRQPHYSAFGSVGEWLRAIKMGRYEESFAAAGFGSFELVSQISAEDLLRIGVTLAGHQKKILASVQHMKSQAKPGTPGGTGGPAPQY
Kind of assay: Inhibition of EPHB4 at 1 uM. The gist of the method: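 Single-concentration screen using Ambit Bioscience KINOMEscan technology across a panel of 250–400 kinases. Per-kinase inhibition from this screen was summarized as S(90), the fraction of kinases inhibited by more than 90%.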

The target in assay [5] is Serine/threonine-protein kinase PAK 5 (Homo sapiens) (UniProt Q9P286). Kind of assay: Inhibition of PAK7 at 1 uM.
Serine/threonine-protein kinase PAK 5 (Homo sapiens), sequence (Q9P286 whole entry, looked up): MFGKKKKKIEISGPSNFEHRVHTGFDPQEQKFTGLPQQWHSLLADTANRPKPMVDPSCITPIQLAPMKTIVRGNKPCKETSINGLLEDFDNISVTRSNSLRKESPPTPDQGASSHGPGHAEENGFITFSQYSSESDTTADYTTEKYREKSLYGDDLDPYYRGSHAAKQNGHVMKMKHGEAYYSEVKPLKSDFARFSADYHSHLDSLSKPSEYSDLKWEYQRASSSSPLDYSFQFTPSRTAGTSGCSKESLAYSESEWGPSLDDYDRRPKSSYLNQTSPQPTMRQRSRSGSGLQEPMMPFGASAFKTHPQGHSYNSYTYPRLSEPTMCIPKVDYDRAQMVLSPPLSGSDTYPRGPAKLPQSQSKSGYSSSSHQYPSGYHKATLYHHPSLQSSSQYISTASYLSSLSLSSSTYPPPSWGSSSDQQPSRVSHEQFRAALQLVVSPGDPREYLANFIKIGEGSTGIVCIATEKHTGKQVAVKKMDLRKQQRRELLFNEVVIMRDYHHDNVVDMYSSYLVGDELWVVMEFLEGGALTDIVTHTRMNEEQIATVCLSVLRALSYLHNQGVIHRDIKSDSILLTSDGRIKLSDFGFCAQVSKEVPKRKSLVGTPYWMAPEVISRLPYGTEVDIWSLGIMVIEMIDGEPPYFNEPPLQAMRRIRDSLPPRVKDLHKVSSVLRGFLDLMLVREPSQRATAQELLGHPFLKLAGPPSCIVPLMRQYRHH
Assay [6] concerns the target T3, Receptor-interacting serine/threonine-protein kinase 1 (Homo sapiens) (UniProt Q13546).
T3 sequence (whole entry): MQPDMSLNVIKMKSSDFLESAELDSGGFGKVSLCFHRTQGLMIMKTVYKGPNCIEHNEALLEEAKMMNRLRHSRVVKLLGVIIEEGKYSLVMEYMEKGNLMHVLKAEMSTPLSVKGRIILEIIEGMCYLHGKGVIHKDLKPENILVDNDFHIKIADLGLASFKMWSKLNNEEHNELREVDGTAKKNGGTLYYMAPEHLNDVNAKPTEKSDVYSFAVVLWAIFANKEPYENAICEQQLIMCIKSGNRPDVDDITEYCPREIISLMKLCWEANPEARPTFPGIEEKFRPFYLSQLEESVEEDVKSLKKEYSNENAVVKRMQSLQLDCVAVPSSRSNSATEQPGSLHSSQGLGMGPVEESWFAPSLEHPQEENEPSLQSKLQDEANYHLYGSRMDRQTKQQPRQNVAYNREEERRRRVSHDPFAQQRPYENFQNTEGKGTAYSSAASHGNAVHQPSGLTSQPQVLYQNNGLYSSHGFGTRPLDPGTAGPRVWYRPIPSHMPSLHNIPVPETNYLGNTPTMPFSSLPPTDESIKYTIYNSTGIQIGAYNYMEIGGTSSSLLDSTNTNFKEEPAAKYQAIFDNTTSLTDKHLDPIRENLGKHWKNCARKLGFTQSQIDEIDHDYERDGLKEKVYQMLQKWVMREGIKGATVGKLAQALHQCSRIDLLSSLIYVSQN
Kind of assay: Inhibition of RIPK1 at 1 uM.

Assay [7] deals with Calcium/calmodulin-dependent protein kinase type 1D (Homo sapiens) (UniProt Q8IU85). Nature of the assay: Inhibition of CAMK1D at 1 uM. The method in brief: as §1
Calcium/calmodulin-dependent protein kinase type 1D (Homo sapiens), sequence (Q8IU85 whole entry, looked up): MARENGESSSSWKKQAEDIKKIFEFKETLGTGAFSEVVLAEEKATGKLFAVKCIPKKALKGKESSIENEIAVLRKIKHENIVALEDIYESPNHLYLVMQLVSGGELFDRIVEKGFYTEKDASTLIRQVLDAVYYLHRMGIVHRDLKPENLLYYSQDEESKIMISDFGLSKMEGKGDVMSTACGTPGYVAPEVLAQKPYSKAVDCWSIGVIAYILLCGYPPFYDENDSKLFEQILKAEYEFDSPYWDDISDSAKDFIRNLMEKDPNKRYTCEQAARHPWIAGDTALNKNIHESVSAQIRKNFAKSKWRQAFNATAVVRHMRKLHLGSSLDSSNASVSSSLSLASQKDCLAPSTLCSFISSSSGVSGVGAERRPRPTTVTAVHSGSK
The target in assay [8] is TGF-beta receptor type-2 (Homo sapiens) (UniProt P37173). Kind of assay: Inhibition of TGFBR2 at 1 uM.
TGF-beta receptor type-2 (Homo sapiens), sequence (P37173 whole entry): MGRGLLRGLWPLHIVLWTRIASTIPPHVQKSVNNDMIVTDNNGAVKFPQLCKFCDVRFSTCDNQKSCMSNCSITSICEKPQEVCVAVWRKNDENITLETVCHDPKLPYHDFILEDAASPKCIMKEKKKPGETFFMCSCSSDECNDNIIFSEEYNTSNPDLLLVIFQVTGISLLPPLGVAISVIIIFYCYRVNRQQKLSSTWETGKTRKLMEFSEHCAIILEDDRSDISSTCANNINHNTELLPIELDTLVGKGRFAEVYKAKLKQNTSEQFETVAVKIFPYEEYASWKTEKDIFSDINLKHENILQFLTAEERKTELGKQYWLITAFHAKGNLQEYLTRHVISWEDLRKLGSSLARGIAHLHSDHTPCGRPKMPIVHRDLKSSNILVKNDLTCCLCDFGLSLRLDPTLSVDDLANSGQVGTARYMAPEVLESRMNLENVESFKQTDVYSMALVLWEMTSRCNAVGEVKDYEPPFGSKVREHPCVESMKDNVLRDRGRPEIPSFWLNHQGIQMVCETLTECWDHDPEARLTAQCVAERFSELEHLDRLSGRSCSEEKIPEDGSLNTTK
For assay [9], the target named is Wee1-like protein kinase 2 (Homo sapiens) (UniProt P0C1S8). Kind of assay: Inhibition of WEE2 at 1 uM.
Wee1-like protein kinase 2 (Homo sapiens), sequence (P0C1S8 whole entry, looked up): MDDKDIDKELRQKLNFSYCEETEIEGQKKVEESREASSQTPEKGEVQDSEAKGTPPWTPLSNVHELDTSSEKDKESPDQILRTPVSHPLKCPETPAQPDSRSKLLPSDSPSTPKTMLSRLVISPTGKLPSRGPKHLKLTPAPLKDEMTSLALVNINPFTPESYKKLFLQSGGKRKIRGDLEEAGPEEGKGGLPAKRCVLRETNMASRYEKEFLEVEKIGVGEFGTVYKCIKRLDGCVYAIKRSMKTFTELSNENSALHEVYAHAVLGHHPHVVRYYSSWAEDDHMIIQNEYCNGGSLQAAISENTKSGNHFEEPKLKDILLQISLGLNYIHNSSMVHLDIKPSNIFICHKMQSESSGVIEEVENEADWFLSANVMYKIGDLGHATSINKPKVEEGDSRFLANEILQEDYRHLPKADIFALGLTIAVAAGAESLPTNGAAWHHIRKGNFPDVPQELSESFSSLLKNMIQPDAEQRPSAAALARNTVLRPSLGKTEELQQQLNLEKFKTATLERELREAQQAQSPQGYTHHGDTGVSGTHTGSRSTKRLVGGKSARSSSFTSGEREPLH

Tyrosine-protein kinase receptor Tie-1 (Homo sapiens), sequence (P35590 whole entry): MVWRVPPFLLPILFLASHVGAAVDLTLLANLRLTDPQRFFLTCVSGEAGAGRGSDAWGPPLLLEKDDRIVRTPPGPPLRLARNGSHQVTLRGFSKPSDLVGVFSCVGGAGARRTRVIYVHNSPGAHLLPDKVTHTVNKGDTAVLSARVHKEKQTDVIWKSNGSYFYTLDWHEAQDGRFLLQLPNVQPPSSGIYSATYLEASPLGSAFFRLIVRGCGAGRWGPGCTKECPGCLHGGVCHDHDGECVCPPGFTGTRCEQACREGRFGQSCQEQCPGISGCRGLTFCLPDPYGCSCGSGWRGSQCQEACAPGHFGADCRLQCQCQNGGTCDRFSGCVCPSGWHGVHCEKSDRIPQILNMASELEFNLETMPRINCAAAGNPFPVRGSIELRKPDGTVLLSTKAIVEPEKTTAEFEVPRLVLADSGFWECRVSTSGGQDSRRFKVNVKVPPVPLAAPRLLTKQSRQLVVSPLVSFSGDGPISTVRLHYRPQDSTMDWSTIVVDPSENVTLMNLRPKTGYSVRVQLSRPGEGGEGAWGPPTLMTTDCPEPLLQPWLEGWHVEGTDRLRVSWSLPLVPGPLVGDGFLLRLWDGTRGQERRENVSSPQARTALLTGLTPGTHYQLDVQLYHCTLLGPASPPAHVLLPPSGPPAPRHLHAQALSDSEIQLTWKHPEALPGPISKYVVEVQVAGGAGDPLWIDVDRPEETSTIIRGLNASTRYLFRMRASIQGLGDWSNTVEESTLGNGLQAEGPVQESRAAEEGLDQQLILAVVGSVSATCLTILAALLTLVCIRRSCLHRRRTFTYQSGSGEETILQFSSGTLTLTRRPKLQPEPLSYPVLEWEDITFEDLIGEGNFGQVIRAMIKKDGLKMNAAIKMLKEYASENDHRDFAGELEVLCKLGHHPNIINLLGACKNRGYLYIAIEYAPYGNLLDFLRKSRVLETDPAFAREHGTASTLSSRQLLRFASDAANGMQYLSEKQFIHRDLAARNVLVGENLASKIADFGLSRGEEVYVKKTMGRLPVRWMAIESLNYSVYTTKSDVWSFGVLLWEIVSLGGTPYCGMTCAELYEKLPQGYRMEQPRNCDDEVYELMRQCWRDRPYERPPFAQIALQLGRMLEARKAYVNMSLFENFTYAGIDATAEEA
Tyrosine-protein kinase ABL1 (Homo sapiens), P00519 [E255K], sequence (P00519 whole entry E255K): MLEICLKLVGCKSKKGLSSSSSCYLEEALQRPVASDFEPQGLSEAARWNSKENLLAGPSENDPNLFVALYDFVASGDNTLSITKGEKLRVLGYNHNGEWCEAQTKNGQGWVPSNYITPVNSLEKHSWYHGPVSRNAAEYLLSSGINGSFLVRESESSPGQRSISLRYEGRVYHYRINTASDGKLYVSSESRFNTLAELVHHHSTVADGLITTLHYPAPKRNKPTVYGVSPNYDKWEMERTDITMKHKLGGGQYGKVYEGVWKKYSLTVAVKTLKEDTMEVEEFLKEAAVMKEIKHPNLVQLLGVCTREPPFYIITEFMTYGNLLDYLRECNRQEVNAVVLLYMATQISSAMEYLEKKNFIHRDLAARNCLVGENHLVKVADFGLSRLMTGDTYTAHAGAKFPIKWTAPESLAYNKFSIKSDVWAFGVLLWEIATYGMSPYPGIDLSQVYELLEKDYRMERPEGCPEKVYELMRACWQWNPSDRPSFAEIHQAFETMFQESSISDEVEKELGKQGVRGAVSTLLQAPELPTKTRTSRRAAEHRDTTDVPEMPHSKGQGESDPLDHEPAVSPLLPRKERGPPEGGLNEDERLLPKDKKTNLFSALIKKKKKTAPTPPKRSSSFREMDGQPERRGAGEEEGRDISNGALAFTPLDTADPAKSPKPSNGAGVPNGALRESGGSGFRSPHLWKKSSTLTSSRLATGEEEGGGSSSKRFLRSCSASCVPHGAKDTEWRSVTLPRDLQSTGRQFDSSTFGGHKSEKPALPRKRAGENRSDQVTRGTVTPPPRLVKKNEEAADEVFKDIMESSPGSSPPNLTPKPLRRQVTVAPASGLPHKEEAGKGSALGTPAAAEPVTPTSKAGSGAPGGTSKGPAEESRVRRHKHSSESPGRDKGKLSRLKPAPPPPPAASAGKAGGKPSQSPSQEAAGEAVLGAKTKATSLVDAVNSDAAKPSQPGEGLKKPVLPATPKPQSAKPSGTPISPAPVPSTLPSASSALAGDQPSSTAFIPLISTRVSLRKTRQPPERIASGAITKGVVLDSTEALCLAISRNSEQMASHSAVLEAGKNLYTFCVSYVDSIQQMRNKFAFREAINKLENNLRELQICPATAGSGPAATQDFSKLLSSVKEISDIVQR

Take `FC(F)(F)c1ccc(Cl)cc1CN1CCNc2ncc(-c3ccnc(N4CCNCC4)c3)cc21`: the inhibition (commonly the drop in the measured response relative to a control, in per cent) is below 50% in [1]; 81% in assay [2]; below 50% in assay [3]; below 50% in [4]; below 50% in assay [5]; below 50% in assay [6]. Moreover, the inhibition in assay [7], in [8] and in assay [9] was below 50% throughout.

With `CN1CCN(c2ccc(-c3cnc4c(c3)N(Cc3cc(F)ccc3F)CCN4)cn2)CC1`, the inhibition in assay [1], in assay [2], in assay [3], in assay [4], in [5] and in assay [6] was below 50% each time. Also, the inhibition in [7], in assay [8] and in assay [9] was below 50% throughout.

`CN1CCN(c2ccc(-c3cnc4c(c3)N(Cc3cc(Cl)ccc3Cl)CCN4)cn2)CC1`: the inhibition in [1], in [2], in [3], in assay [4], in assay [5] and in assay [6] was below 50% in each case. For the same compound, the inhibition in assay [7], in assay [8] and in assay [9] was below 50% each time.

In the case of `O=C(O)c1ccc(-c2cnc3c(c2)N(Cc2cc(Cl)ccc2C(F)(F)F)CCN3)cc1`, the inhibition in [1], in [3], in assay [4], in [5], in [6] and in assay [7] was below 50% each time. In assay [8], this compound came in with an inhibition below 50%.

In the case of `CN1CCN(c2ccc(-c3cnc4c(c3)N(Cc3cc(Cl)ccc3C(F)(F)F)CCN4)cn2)CC1`, the inhibition in assay [1], in [2], in assay [3], in assay [4], in assay [5] and in assay [6] was below 50% throughout. The inhibition in assay [7], in assay [8] and in assay [9] was below 50% each time.

For `COC1CCN(C(=O)c2ccc(-c3cnc4c(c3)N(Cc3cc(Cl)ccc3C(F)(F)F)CCN4)cc2)CC1`, the inhibition in assay [1], in [3], in [4], in assay [5], in assay [6] and in assay [7] was below 50% throughout. Moreover, the inhibition in [8] is below 50%.

`O=C(c1ccc(-c2cnc3c(c2)N(Cc2cc(Cl)ccc2C(F)(F)F)CCN3)cc1)N1CCC(N2CCCC2)CC1`: the inhibition in assay [1], in assay [3], in assay [4], in assay [5], in [6] and in assay [7] was below 50% throughout. The inhibition in assay [8] was below 50%.

For `CN1CCN(c2ccc(-c3cnc4c(c3)N(Cc3c(F)ccc(F)c3Cl)CCN4)cn2)CC1`, the inhibition in [1] is below 50%; in assay [2], below 50%; in assay [3], 70%; in [4], below 50%; in assay [5], below 50%; in [6], below 50%. The inhibition in assay [7], in [8] and in [9] was below 50% throughout.

With `O=C(c1ccc(-c2cnc3c(c2)N(Cc2cc(Cl)ccc2C(F)(F)F)CCN3)cc1)N1CCCCC1`, the inhibition in assay [1], in assay [3], in assay [4], in assay [5], in assay [6] and in [7] was below 50% in each case. This compound came in with an inhibition in assay [8] below 50%.

In the case of `CC(=O)N1CCN(c2cc(-c3cnc4c(c3)N(Cc3cc(Cl)ccc3C(F)(F)F)CCN4)ccn2)CC1`, the inhibition in [1], in assay [2], in [3], in assay [4], in assay [5] and in [6] was below 50% throughout. Further, the inhibition in assay [7], in [8] and in assay [9] was below 50% throughout.
